Laboratory results published in ChEMBL document CHEMBL4038326, “Discovery, Structure-Activity Relationship, and Binding Mode of an Imidazo[1,2-a]pyridine Series of Autotaxin Inhibitors” (J Med Chem, 2017).

How the values were obtained:
Autotaxin [1] = molecular target: T1, Autotaxin (Homo sapiens, UniProt Q13822); assay: Inhibition of glycosylated human ATX using LPC 16:0 as substrate after 30 mins by luminescence assay
Procedure, shortened: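 Started with 150 µM LPC 16:0 solution, 30 min at 37°C. Stopped with EGTA and choline detected by choline oxidase/HRP/TOOS/4-aminoantipyrine; read after 30 min at room temperature.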

Autotaxin [2] = molecular target: Autotaxin (Rattus norvegicus, UniProt Q64610); assay: Inhibition of ATX in rat plasma assessed as reduction in plasma lysophosphatidic acid 18:2 levels after 2 hrs by LC-MS/MS method
Procedure, shortened: (§1)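 Rat plasma thawed on ice and incubated with a compound dose range for 2 h at 37°C. Methanol precipitation with LPA 17:0 internal standard, isocratic C18 LC-MS/MS, LPA 18:2/LPA 17:0 peak-area ratio. % reduction = 100 − (ratio/control ratio × 100). Some compounds were tested only at 0.5, 5 and 50 µM (n = 3).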

[3] = Oral bioavailability in Sprague-Dawley rat at 5 mg/kg; assay type: ADME, organism-based; settings: in vivo
Procedure, shortened: (§2)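 PK from single 1 mg/kg iv and 5 mg/kg po doses (n = 3); mice sampled compositely as a group of six. Plasma drug by LC-MS/MS against an eight-level calibration curve with QCs, LLOQ 4 ng/mL. Parameters by noncompartmental analysis of averaged plasma concentrations; CV% reported for rats.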

[4] = molecular target: Autotaxin (Rattus norvegicus) (UniProt Q64610); assay: Inhibition of ATX in rat plasma assessed as reduction in plasma lysophosphatidic acid 18:2 levels at 0.5 to 50 uM after 2 hrs by LC-MS/MS method relative to control; procedure, shortened: as §1
[5] = Clearance in Sprague-Dawley rat at 1 mg/kg, iv; assay type: ADME, organism-based; settings: in vivo; procedure, shortened: as §2
Autotaxin [6] = molecular target: T1, Autotaxin; assay: Inhibition of glycosylated human ATX using FS-3 as substrate preincubated for 30 mins followed by substrate addition measured after 30 mins by fluorescence assay
Procedure, shortened: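 Fivefold compound dilutions from a 20 µM top. Started with 0.75 µM FS-3 solution; fluorescence (ex 485, em 520 nm) read after 30 min at room temperature. SD where replicated at least twice.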

[7] = molecular target: Autotaxin (Rattus norvegicus) (UniProt Q64610); settings: 5 uM
[8] = molecular target: Autotaxin (Rattus norvegicus) (UniProt Q64610); settings: 0.5 uM
[9] = molecular target: Autotaxin (Rattus norvegicus) (UniProt Q64610); settings: 50 uM
[10] = Plasma concentration in Sprague-Dawley rat at 5 mg/kg, po measured after 3 hrs by LC-MS/MS method; assay type: ADME, organism-based
Procedure, shortened: (§3)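 Fasted male Sprague Dawley rats dosed orally at 5 mg/kg in 10% hydroxypropyl-β-cyclodextrin (pH 3, citric acid); jugular catheter blood into Li-heparin at 0.5, 1, 3 h. Plasma level by LC-MS/MS against an eight-level calibration curve with QCs, LLOQ 4 ng/mL; mean of 3 animals.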

[11] = Protein binding in Sprague-Dawley rat plasma; assay type: ADME, cell-free; settings: read-out: PPB
[12] = Half life in mouse at 1 mg/kg, iv; assay type: ADME, organism-based; settings: in vivo; procedure, shortened: as §2
[13] = Volume of distribution at steady state in mouse at 1 mg/kg, iv; assay type: ADME, organism-based; settings: in vivo, read-out: Vdss; procedure, shortened: as §2
[14] = Plasma concentration in Sprague-Dawley rat at 5 mg/kg, po measured after 1 hr by LC-MS/MS method; assay type: ADME, organism-based; procedure, shortened: as §3
Rattus norvegicus [15] = assay: In vivo inhibition of ATX in Sprague-Dawley rat plasma assessed as reduction in plasma lysophosphatidic acid 18:2 levels at 5 mg/kg, po measured after 3 hrs by LC-MS/MS method; assay type: functional
Procedure, shortened: (§4)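 Fasted male Sprague Dawley rats given 5 mg/kg orally in 10% hydroxypropyl-β-cyclodextrin, pH 3 with citric acid. Jugular catheter blood taken into Li-heparin at 0.5, 1 and 3 h. Methanol precipitation with LPA 17:0 internal standard, isocratic C18 LC-MS/MS, peak-area ratio of LPA 18:2 to LPA 17:0 with no calibration curve. % reduction against the vehicle group mean at the same time; 3 animals.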

[16] = Plasma concentration in Sprague-Dawley rat at 5 mg/kg, po measured after 0.5 hrs by LC-MS/MS method; assay type: ADME, organism-based; procedure, shortened: as §3
Rattus norvegicus [17] = assay: In vivo inhibition of ATX in Sprague-Dawley rat plasma assessed as reduction in plasma lysophosphatidic acid 18:2 levels at 5 mg/kg, po measured after 1 hr by LC-MS/MS method; assay type: functional; procedure, shortened: as §4
Rattus norvegicus [18] = assay: In vivo inhibition of ATX in Sprague-Dawley rat plasma assessed as reduction in plasma lysophosphatidic acid 18:2 levels at 5 mg/kg, po measured after 0.5 hrs by LC-MS/MS method; assay type: functional; procedure, shortened: as §4
[19] = Half life in Sprague-Dawley rat at 1 mg/kg, iv; assay type: ADME, organism-based; settings: in vivo; procedure, shortened: as §2
[20] = Volume of distribution at steady state in Sprague-Dawley rat at 1 mg/kg, iv; assay type: ADME, organism-based; settings: in vivo, read-out: Vdss; procedure, shortened: as §2

Work on `CCc1nc2ccc(C3CCN(S(C)(=O)=O)CC3)cn2c1N(C)c1nc2c(s1)Cc1cc(F)ccc1-2` yielded an IC50 (Autotaxin [1]) of 1210 nM.
`CCc1nc2ccc(N3CCN(Cc4ncon4)CC3)cn2c1N(C)c1nc(-c2ccc(F)cc2)cs1` showed an IC50 (Autotaxin [1]) of 1710 nM.
With `CCOC(=O)CN1CCC(c2ccc3nc(CC)c(N(C)c4nc(-c5ccc(F)cc5)cs4)n3c2)CC1` the IC50 (Autotaxin [1]) was 480 nM.
`CCc1nc2ccc(C3CCN(CC(=O)N(C)C)CC3)cn2c1N(C)c1nc(-c2ccc(F)cc2)cs1` showed an IC50 (Autotaxin [2]) of 476 nM and an IC50 (Autotaxin [1]) of 261 nM.
For `CCc1nc2ccc(C(=O)NCCO)cn2c1N(C)c1nc(-c2ccc(Cl)cc2)cs1`, the bioavailability [3] was 39%, the IC50 (Autotaxin [2]) was over 50000 nM and the inhibition [4] was under 50%. For the same compound, the IC50 (Autotaxin [1]) was over 10000 nM, the clearance [5] was 2.5 mL/min/kg and the IC50 (Autotaxin [6]) was 122 nM.
Compound `CCc1nc2ccc(C3CCN(CC(N)=O)CC3)cn2c1N(C)c1nc(-c2ccc(F)cc2)cs1` has an IC50 (Autotaxin [1]) of 2370 nM.
`CCc1nc2ccc(N3CCN(CCO)CC3)cn2c1N(C)c1nc(-c2ccc(F)cc2)cs1` showed an IC50 (Autotaxin [2]) of 6080 nM, an IC50 (Autotaxin [1]) of 2360 nM and an IC50 (Autotaxin [6]) of 12 nM.
With `CCc1nc2ccc(C3CCN(S(C)(=O)=O)CC3)cn2c1N(C)c1nc(-c2ccc(F)cc2F)cs1` the IC50 (Autotaxin [1]) was 2020 nM.
Work on `CCc1nc2ccc(C3CCN(S(C)(=O)=O)CC3)cn2c1N(C)c1nc(-c2ccc(F)cc2)c(C(N)=O)s1` yielded an IC50 (Autotaxin [1]) of 1410 nM.
With `CCc1nc2ccc(N3CCN(CC(=O)N4CCOCC4)CC3)cn2c1N(C)c1nc(-c2ccc(F)cc2)cs1` the IC50 (Autotaxin [1]) was 231 nM.
Compound `CCc1nc2ccc(C3CCN(S(C)(=O)=O)CC3)cn2c1N(C)c1nc2c(s1)Cc1ccc(F)cc1-2` has an IC50 (Autotaxin [1]) of 804 nM.
`CCc1nc2ccc(C3CCN(CC(=O)N4CCCC4)CC3)cn2c1N(C)c1nc(-c2ccc(F)cc2)cs1` showed an IC50 (Autotaxin [2]) of 115 nM and an IC50 (Autotaxin [1]) of 86 nM.
Work on `CCc1nc2ccc(N3CCN(CC(=O)O)CC3)cn2c1N(C)c1nc(-c2ccc(F)cc2)cs1` yielded an IC50 (Autotaxin [1]) of 9160 nM.
With `CCc1nc2ccc(C3CCN(S(C)(=O)=O)CC3)cn2c1N(C)c1nc(-c2ccc(F)cc2)cs1` the IC50 (Autotaxin [2]) was 1030 nM and the IC50 (Autotaxin [1]) was 710 nM.
For `CCc1nc2ccc(C3CCN(CC(=O)NC4CC4)CC3)cn2c1N(C)c1nc(-c2ccc(F)cc2)cs1`, the IC50 (Autotaxin [1]) was 1610 nM.
For `CCc1nc2ccc(-c3cccnc3)cn2c1N(C)c1nc(-c2ccc(F)cc2)cs1`, the IC50 (Autotaxin [2]) was over 50000 nM, the inhibition [4] was under 50% and the IC50 (Autotaxin [1]) was over 10000 nM. It also gave an IC50 (Autotaxin [6]) of 2 nM.
Compound `CCc1nc2ccc(C3CCN(S(C)(=O)=O)CC3)cn2c1N(C)c1nc(-c2ccc(F)cc2)c(C#N)s1` has an IC50 (Autotaxin [1]) of 138 nM.
`CCc1nc2ccc(N3CCN(Cc4ncc[nH]4)CC3)cn2c1N(C)c1nc(-c2ccc(F)cc2)cs1` showed an IC50 (Autotaxin [1]) of over 4100 nM.
For `CCc1nc2ccc(C3CCN(S(C)(=O)=O)CC3)cn2c1N(C)c1nc(-c2ccc(F)cc2C#N)cs1`, the IC50 (Autotaxin [1]) was 126 nM.
Work on `CCOC(=O)N1CCC(NCc2ccc3nc(CC)c(N(C)c4nc(-c5ccc(Cl)cc5)cs4)n3c2)CC1` yielded an inhibition [7] of 67%, an inhibition [8] of 7% and an IC50 (Autotaxin [2]) of under 5000 nM. For the same compound, the IC50 (Autotaxin [1]) was 1210 nM, the IC50 (Autotaxin [6]) was 9 nM and the inhibition [9] was 100%.
In the case of `CCc1nc2ccc(C3CCN(S(C)(=O)=O)CC3)cn2c1N(C)c1nc(-c2ccc(C(C)(C)C)cc2)cs1`, the IC50 (Autotaxin [1]) is reported as 7610 nM.
`CCc1nc2ccc(C3CCN(S(C)(=O)=O)CC3)cn2c1N(C)c1nc(-c2ccc(F)cc2C)cs1` gave an IC50 (Autotaxin [1]) of 533 nM.
Compound `CCc1nc2ccc(C3CCN(S(C)(=O)=O)CC3)cn2c1N(C)c1nc(-c2ccc(F)c(F)c2)cs1` has an IC50 (Autotaxin [1]) of 1900 nM.
For `CCOC(=O)CN1CCN(c2ccc3nc(CC)c(N(C)c4nc(-c5ccc(F)cc5)cs4)n3c2)CC1`, the IC50 (Autotaxin [1]) was 280 nM.
In the case of `CCc1nc2ccc(C3CCN(S(C)(=O)=O)CC3)cn2c1N(C)c1nc(-c2cc(F)cc(F)c2)cs1`, the IC50 (Autotaxin [1]) is reported as 4250 nM.
Work on `CCc1nc2ccc(C3CCN(S(=O)(=O)CCCN(C)C)CC3)cn2c1N(C)c1nc(-c2ccc(F)cc2)cs1` yielded an IC50 (Autotaxin [1]) of 357 nM.
`CCc1nc2ccc(C3CCN(S(C)(=O)=O)CC3)cn2c1N(C)c1nc(-c2ccc(F)cc2)c(C(=O)O)s1` gave an IC50 (Autotaxin [1]) of over 10000 nM.
For `CCc1nc2ccc(C3CCN(S(C)(=O)=O)CC3)cn2c1N(C)c1nc(C2CCCCC2)cs1`, the IC50 (Autotaxin [1]) was 1900 nM.
`CCOC(=O)N1CCC(NC(=O)c2ccc3nc(CC)c(N(C)c4nc(-c5ccc(Cl)cc5)cs4)n3c2)CC1` gave an IC50 (Autotaxin [2]) of 12600 nM, an IC50 (Autotaxin [1]) of 6560 nM and an IC50 (Autotaxin [6]) of 5 nM.
For `CCc1nc2ccc(C3CCN(S(C)(=O)=O)CC3)cn2c1N(C)c1nc(-c2ccc(C(F)(F)F)cc2)cs1`, the IC50 (Autotaxin [1]) was 1000 nM.
For `CCc1nc2ccc(C3CCN(S(C)(=O)=O)CC3)cn2c1N(C)c1nc(-c2ccc(F)cc2)c(C)s1`, the IC50 (Autotaxin [1]) was 2270 nM.
Work on `CCc1nc2ccc(C3CCN(S(C)(=O)=O)CC3)cn2c1N(C)c1nc2ccccc2s1` yielded an IC50 (Autotaxin [1]) of over 10000 nM.
`CCc1nc2ccc(C3CCN(S(C)(=O)=O)CC3)cn2c1N(C)c1nc(-c2ccc(OC)cc2)cs1` gave an IC50 (Autotaxin [1]) of 1680 nM.
`CCc1nc2ccc(N3CCN(Cc4cnc[nH]4)CC3)cn2c1N(C)c1nc(-c2ccc(F)cc2)cs1` showed an IC50 (Autotaxin [2]) of 4100 nM and an IC50 (Autotaxin [1]) of 771 nM.
For `CCc1nc2ccc(N3CCOCC3)cn2c1N(C)c1nc(-c2ccc(F)cc2)cs1`, the IC50 (Autotaxin [2]) was over 50000 nM, the inhibition [4] was under 50% and the IC50 (Autotaxin [1]) was 6800 nM. It also gave an IC50 (Autotaxin [6]) of 8 nM.
With `CCc1nc2ccc(N3CCN(Cc4ncco4)CC3)cn2c1N(C)c1nc(-c2ccc(F)cc2)cs1` the IC50 (Autotaxin [1]) was 1520 nM.
`CCc1nc2ccc(C3CCN(S(C)(=O)=O)CC3)cn2c1N(C)c1nc(-c2ccc(Cl)nc2)cs1` showed an IC50 (Autotaxin [1]) of 493 nM.
Compound `CCc1nc2ccc(C3CCN(CC(=O)N4CC(O)C4)CC3)cn2c1N(C)c1nc(-c2ccc(F)cc2)c(C#N)s1` has a concentration at 3 h [10] of 58 nM, a fraction unbound [11] of under 0.01 and a half-life [12] of 2 h. For the same compound, the Vd [13] was 1.7 L/kg, the concentration at 1 h [14] was 34 nM and the inhibition in vivo at 5 mg/kg (Rattus norvegicus [15]) was 97%. For the same compound, the concentration at 0.5 h [16] was 67 nM, the inhibition in vivo at 5 mg/kg (Rattus norvegicus [17]) was 82% and the inhibition in vivo at 5 mg/kg (Rattus norvegicus [18]) was 74%. The half-life [19] was 2.1 h and the Vd [20] was 8.3 L/kg.
